Experimental data published in ChEMBL document CHEMBL3875168, “Synthesis and apoptosis inducing studies of triazole linked 3-benzylidene isatin derivatives” (Eur J Med Chem, 2016).

Columns and labels:
[1] = Cytotoxicity against human DU145 cells assessed as cell growth inhibition after 48 hrs by MTT assay; format: functional, cell-based; conditions: DU-145, 48 h
Procedure, shortened: (§1)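 Cell lines (NCCS) grown in DMEM or RPMI with 10% FBS and antibiotic-antimycotic at 37 °C, 5% CO2, 90% humidity. Cells seeded at 3-5×10^3 per well, treated 48 h with serial dilutions in medium beside vehicle control. Medium replaced with MTT (0.5 mg/mL) for 4 h, absorbance read at 570 nm. IC50 taken from concentration-response curves; sunitinib served as reference.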

[2] = Cytotoxicity against human PC3 cells assessed as cell growth inhibition after 48 hrs by MTT assay; format: functional, cell-based; conditions: PC-3, 48 h; procedure, shortened: as §1
[3] = Cytotoxicity against human A549 cells assessed as cell growth inhibition after 48 hrs by MTT assay; format: functional, cell-based; conditions: A549, 48 h; procedure, shortened: as §1
[4] = Cytotoxicity against human MDA-MB-231 cells assessed as cell growth inhibition after 48 hrs by MTT assay; format: functional, cell-based; conditions: MDA-MB-231, 48 h; procedure, shortened: as §1
[5] = Cytotoxicity against human BT549 cells assessed as cell growth inhibition after 48 hrs by MTT assay; format: functional, cell-based; conditions: BT-549, 48 h; procedure, shortened: as §1
[6] = Cytotoxicity against human HeLa cells assessed as cell growth inhibition after 48 hrs by MTT assay; format: functional, cell-based; procedure, shortened: as §1
[7] = Cytotoxicity against human RWPE1 cells assessed as cell growth inhibition after 48 hrs by MTT assay; format: toxicity, cell-based, RWPE-1

SMILES: O=C1Nc2ccc(Cl)cc2/C1=C/c1cccc(OCc2cn(Cc3ccccc3)nn2)c1
- IC50 [1]: 24.2 µM
- IC50 [2]: > 50 µM
- IC50 [3]: > 50 µM

SMILES: O=C1Nc2ccc([N+](=O)[O-])cc2/C1=C\c1cccc(OCc2cn(Cc3ccccc3)nn2)c1
- IC50 [2]: > 50 µM
- IC50 [4]: > 50 µM
- IC50 [5]: > 50 µM
- IC50 [3]: > 50 µM
- IC50 [6]: > 50 µM

SMILES: Cc1ccc(C(C#Cc2ccccc2)c2ccc3c(c2)/C(=C\c2cccc(OCc4cn(Cc5ccccc5)nn4)c2)C(=O)N3)cc1 (centres undefined)
- IC50 [1]: 28.9 µM
- IC50 [2]: > 50 µM
- IC50 [5]: > 50 µM
- IC50 [3]: 36.6 µM
- IC50 [6]: 32.8 µM

SMILES: COc1ccc(Cc2ccc3c(c2)/C(=C/c2cccc(OCc4cn(Cc5ccccc5)nn4)c2)C(=O)N3)cc1
- IC50 [1]: 6.7 µM
- IC50 [2]: > 50 µM
- IC50 [4]: 20.4 µM
- IC50 [5]: 36 µM
- IC50 [3]: 30.5 µM
- IC50 [6]: 7.7 µM

SMILES: O=Cc1cccc(OCc2cn(Cc3ccccc3)nn2)c1
- IC50 [1]: > 50 µM
- IC50 [2]: > 50 µM
- IC50 [4]: > 50 µM
- IC50 [5]: > 50 µM
- IC50 [3]: > 50 µM
- IC50 [6]: > 50 µM

SMILES: O=C1Nc2ccccc2/C1=C\c1cccc(OCc2cn(Cc3ccccc3)nn2)c1
- IC50 [1]: 31.7 µM
- IC50 [2]: 29.5 µM
- IC50 [5]: > 50 µM
- IC50 [3]: > 50 µM
- IC50 [6]: 32.3 µM

SMILES: COc1cc(Cn2cc(COc3cccc(/C=C4\C(=O)Nc5ccccc54)c3)nn2)cc(OC)c1
- IC50 [2]: 31.7 µM
- IC50 [4]: > 50 µM
- IC50 [5]: > 50 µM
- IC50 [3]: 43.3 µM
- IC50 [6]: 33.8 µM

SMILES: O=C1Nc2ccc(C(c3ccccc3)c3ccccc3)cc2/C1=C\c1cccc(OCc2cn(Cc3ccccc3)nn2)c1
- IC50 [1]: > 50 µM
- IC50 [2]: > 50 µM
- IC50 [4]: > 50 µM
- IC50 [5]: > 50 µM
- IC50 [3]: > 50 µM
- IC50 [6]: > 50 µM

SMILES: COc1cc(Cn2cc(COc3cccc(/C=C4/C(=O)Nc5ccccc54)c3)nn2)cc(OC)c1
- IC50 [1]: 25.6 µM
- IC50 [2]: 37.1 µM
- IC50 [4]: 11.7 µM
- IC50 [3]: 26.7 µM
- IC50 [6]: 22 µM

SMILES: O=C1Nc2cc(Cl)ccc2/C1=C\c1cccc(OCc2cn(Cc3ccccc3)nn2)c1
- IC50 [1]: 20.1 µM
- IC50 [2]: > 50 µM
- IC50 [4]: > 50 µM
- IC50 [5]: > 50 µM
- IC50 [3]: > 50 µM
- IC50 [6]: > 50 µM

SMILES: O=C1Nc2cc(Br)ccc2/C1=C\c1cccc(OCc2cn(Cc3ccccc3)nn2)c1
- IC50 [1]: 5.7 µM
- IC50 [2]: > 50 µM
- IC50 [5]: > 50 µM
- IC50 [3]: 9.6 µM

SMILES: CCN(CC)CCNC(=O)c1c(C)[nH]c(/C=C2\C(=O)Nc3ccc(F)cc32)c1C [SUNITINIB]
- IC50 [1]: 16.3 µM
- IC50 [2]: 12.6 µM
- IC50 [4]: 7.4 µM
- IC50 [6]: 10.4 µM
- IC50 at 48 h [7]: 25.2 µM

SMILES: O=C1Nc2ccccc2/C1=C/c1cccc(OCc2cn(Cc3ccccc3)nn2)c1
- IC50 [2]: 34.5 µM
- IC50 [5]: > 50 µM
- IC50 [3]: 31.5 µM

SMILES: CC(=O)c1ccc2c(c1)/C(=C\c1cccc(OCc3cn(Cc4ccccc4)nn3)c1)C(=O)N2
- IC50 [1]: > 50 µM
- IC50 [2]: > 50 µM
- IC50 [4]: > 50 µM
- IC50 [5]: > 50 µM
- IC50 [3]: > 50 µM
- IC50 [6]: > 50 µM

SMILES: O=C1Nc2ccc(Br)cc2/C1=C/c1cccc(OCc2cn(Cc3ccccc3)nn2)c1
- IC50 [1]: 35.1 µM
- IC50 [2]: > 50 µM
- IC50 [4]: > 50 µM
- IC50 [5]: > 50 µM
- IC50 [3]: > 50 µM
- IC50 [6]: > 50 µM

SMILES: CC(=O)c1ccc2c(c1)/C(=C/c1cccc(OCc3cn(Cc4ccccc4)nn3)c1)C(=O)N2
- IC50 [1]: > 50 µM
- IC50 [2]: > 50 µM
- IC50 [4]: > 50 µM
- IC50 [5]: > 50 µM
- IC50 [3]: 36.3 µM
- IC50 [6]: > 50 µM

SMILES: COc1ccc(Cc2ccc3c(c2)/C(=C\c2cccc(OCc4cn(Cc5ccccc5)nn4)c2)C(=O)N3)cc1
- IC50 [1]: > 50 µM
- IC50 [2]: 32.2 µM
- IC50 [4]: > 50 µM
- IC50 [5]: > 50 µM
- IC50 [3]: > 50 µM

SMILES: Cc1ccc(C(C#Cc2ccccc2)c2ccc3c(c2)/C(=C/c2cccc(OCc4cn(Cc5ccccc5)nn4)c2)C(=O)N3)cc1 (centres undefined)
- IC50 [1]: > 50 µM
- IC50 [2]: > 50 µM
- IC50 [4]: > 50 µM
- IC50 [5]: > 50 µM
- IC50 [3]: > 50 µM
- IC50 [6]: > 50 µM

SMILES: O=C1Nc2ccc(C(=O)c3ccccc3)cc2/C1=C\c1cccc(OCc2cn(Cc3ccccc3)nn2)c1
- IC50 [1]: > 50 µM
- IC50 [2]: > 50 µM
- IC50 [4]: > 50 µM
- IC50 [5]: > 50 µM
- IC50 [3]: > 50 µM
- IC50 [6]: > 50 µM

SMILES: O=C1Nc2ccc(F)cc2/C1=C\c1cccc(OCc2cn(Cc3ccccc3)nn2)c1
- IC50 [2]: > 50 µM
- IC50 [4]: > 50 µM
- IC50 [5]: > 50 µM
- IC50 [3]: > 50 µM
- IC50 [6]: > 50 µM
